# Read-outs that look alike come from different tables or passages of the source.
# Legend:
# [1] = assay type: in vivo, human
# Outline: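 Population PK model built in adults and scaled to paediatrics, fitted to sparse heel- or finger-prick capillary samples. Weight-based oral doses were given once daily for 7 days in three age cohorts (≥6–≤24, 3–<6, >1–<3 months). Doses were escalated after data review committee assessment of PK and safety. AUC24h, Cmin and Cmax were estimated at day 1 and day 7, as mean with CV%.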
# [2] = Safety/tolerability: adverse events in RSV-infected infants; assay type: in vivo, human
# Outline: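 Adverse events were recorded over 28 days in infants given oral drug or placebo once daily for 7 days. Events were graded with the DMID Pediatric Toxicity Tables (November 2007), and the investigator judged relatedness to study drug. Events causing rehospitalisation were counted as serious. Vital signs, ECGs and physical examination were also done.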
# RSV = RSV RNA viral load from nasal swabs by qRT-PCR in RSV-infected infants; assay type: in vivo, respiratory syncytial virus
# Outline: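 Viral load was measured by quantitative real-time RT-PCR on midturbinate nasal swabs, taken over time during 7 days of once-daily oral dosing. After hospital discharge, no samples were taken until the day 7 visit. Results were expressed as median change from baseline.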
# RSV infection = assay: Clinical course of RSV infection; assay type: in vivo, human; settings: JNJ-8678 (combined)
# Outline: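 Infants (>1 to ≤24 months, term-born, hospitalised ≤72 h before randomisation with PCR-confirmed RSV) got oral drug or placebo once daily for 7 days (4:1 randomisation) and were followed 28 days. Outcomes were hospital stay and time to clinical stability: the latest of end of supplemental oxygen, end of supplemental feeding, normal heart rate and normal respiratory rate. Times were shown as Kaplan-Meier curves. Clinician and caregivers completed PRESORS symptom questionnaires electronically.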
# [3] = cohort 1a (≥6 to ≤24 mo), 2 mg/kg QD oral, n=4, Day 1
# [4] = cohort 1a (≥6 to ≤24 mo), 2 mg/kg QD oral, n=4, Day 7
# [5] = cohort 1b (≥6 to ≤24 mo), 6 mg/kg QD oral, n=4, Day 1
# [6] = cohort 1b (≥6 to ≤24 mo), 6 mg/kg QD oral, n=4, Day 7
# [7] = cohort 1c (≥6 to ≤24 mo), 8 mg/kg QD oral, n=4, Day 1
# [8] = cohort 1c (≥6 to ≤24 mo), 8 mg/kg QD oral, n=4, Day 7
# [9] = cohort 2a (≥3 to <6 mo), 1.5 mg/kg QD oral, n=4, Day 1
# [10] = cohort 2a (≥3 to <6 mo), 1.5 mg/kg QD oral, n=4, Day 7
# [11] = cohort 2b (≥3 to <6 mo), 4.5 mg/kg QD oral, n=4, Day 1
# [12] = cohort 2b (≥3 to <6 mo), 4.5 mg/kg QD oral, n=4, Day 7
# [13] = cohort 2c (≥3 to <6 mo), 6 mg/kg QD oral, n=1, Day 1
# [14] = cohort 2c (≥3 to <6 mo), 6 mg/kg QD oral, n=1, Day 7
# [15] = cohort 3a (>1 to <3 mo), 1 mg/kg QD oral, n=4, Day 1
# [16] = cohort 3a (>1 to <3 mo), 1 mg/kg QD oral, n=4, Day 7
# [17] = cohort 3b (>1 to <3 mo), 3 mg/kg QD oral, n=4, Day 1
# [18] = cohort 3b (>1 to <3 mo), 3 mg/kg QD oral, n=4, Day 7
# [19] = cohort 3c (>1 to <3 mo), 5 mg/kg QD oral, n=4, Day 1
# [20] = cohort 3c (>1 to <3 mo), 5 mg/kg QD oral, n=4, Day 7
# [21] = cohort 1d (≥6 to ≤24 mo), 9 mg/kg QD oral, n=4, Day 1
# [22] = cohort 1d (≥6 to ≤24 mo), 9 mg/kg QD oral, n=4, Day 7
compound,measurement,setting,value
CS(=O)(=O)CCCn1c(Cn2c(=O)n(CC(F)(F)F)c3ccncc32)cc2cc(Cl)ccc21 [JNJ-53718678],Mean AUC24h (CV%),[1]; [3],6047.2 (17.5) ng × h/mL
same,Mean Cmax (CV%),[1]; [3],546.8 (35.7) ng/mL
same,Mean Cmin (CV%),[1]; [3],81.4 (58.8) ng/mL
same,Mean AUC24h (CV%),[1]; [4],7738.8 (27.4) ng × h/mL
same,Mean Cmax (CV%),[1]; [4],721.3 (31.2) ng/mL
same,Mean Cmin (CV%),[1]; [4],114.0 (77.7) ng/mL
same,Mean Cmax (CV%),[1]; [5],1960.5 (58.1) ng/mL
same,Mean Cmin (CV%),[1]; [5],155.5 (89.3) ng/mL
same,Mean Cmax (CV%),[1]; [6],3304.2 (12.3) ng/mL
same,Mean Cmin (CV%),[1]; [6],225.7 (66.5) ng/mL
same,Mean Cmax (CV%),[1]; [7],3346.9 (13.0) ng/mL
same,Mean Cmin (CV%),[1]; [7],244.1 (90.4) ng/mL
same,Mean Cmax (CV%),[1]; [8],4298.8 (11.2) ng/mL
same,Mean Cmin (CV%),[1]; [8],323.9 (95.7) ng/mL
same,Target exposures,"[1]; cohort 1c, ≥6–≤24 months, 8 mg/kg QD, AUC24h similar to adults",Cmin and Cmax target exposures were not reached
same,Mean AUC24h (CV%),[1]; [9],6658.4 (25.6) ng × h/mL
same,Mean Cmax (CV%),[1]; [9],727.5 (68.7) ng/mL
same,Mean Cmin (CV%),[1]; [9],88.3 (39.2) ng/mL
same,Mean AUC24h (CV%),[1]; [10],8620.9 (17.3) ng × h/mL
same,Mean Cmax (CV%),[1]; [10],938.0 (53.3) ng/mL
same,Mean Cmin (CV%),[1]; [10],124.0 (49.1) ng/mL
same,Mean Cmax (CV%),[1]; [11],2533.2 (25.0) ng/mL
same,Mean Cmin (CV%),[1]; [11],319.8 (16.9) ng/mL
same,Mean Cmax (CV%),[1]; [12],3021.8 (41.2) ng/mL
same,Mean Cmin (CV%),[1]; [12],363.0 (18.9) ng/mL
same,Mean Cmax (CV%),[1]; [13],2556.8 (…) ng/mL
same,Mean Cmin (CV%),[1]; [13],428.6 (…) ng/mL
same,Mean Cmax (CV%),[1]; [14],3131.0 (…) ng/mL
same,Mean Cmin (CV%),[1]; [14],517.3 (…) ng/mL
same,Mean AUC24h (CV%),"[1]; cohort 2c (≥3 to <6 mo), 6 mg/kg QD oral, n=1, Day 7, listed as JNJ-8678, 6 mg/kg",34 980 ng × h/mL
same,Mean AUC24h (CV%),[1]; [15],4495.6 (4.8) ng × h/mL
same,Mean Cmax (CV%),[1]; [15],374.2 (18.5) ng/mL
same,Mean Cmin (CV%),[1]; [15],72.6 (41.1) ng/mL
same,Mean AUC24h (CV%),[1]; [16],5827.0 (12.3) ng × h/mL
same,Mean Cmax (CV%),[1]; [16],498.0 (13.2) ng/mL
same,Mean Cmin (CV%),[1]; [16],100.9 (46.3) ng/mL
same,Mean Cmax (CV%),[1]; [17],958.2 (15.2) ng/mL
same,Mean Cmin (CV%),[1]; [17],342.9 (14.3) ng/mL
same,Mean Cmax (CV%),[1]; [18],1671.2 (14.6) ng/mL
same,Mean Cmin (CV%),[1]; [18],650.2 (15.5) ng/mL
same,Mean Cmax (CV%),[1]; [19],1866.6 (51.7) ng/mL
same,Mean Cmin (CV%),[1]; [19],458.7 (54.9) ng/mL
same,Mean Cmax (CV%),[1]; [20],3001.8 (25.1) ng/mL
same,Mean Cmin (CV%),[1]; [20],929.0 (62.1) ng/mL
same,Mean AUC24h (CV%),"[1]; cohort 3c (>1 to <3 mo), 5 mg/kg QD oral, n=4, Day 7, listed as JNJ-8678, 5 mg/kg",39 627 ng × h/mL
same,Mean Cmax (CV%),[1]; [21],2371.8 (70.8) ng/mL
same,Mean Cmin (CV%),[1]; [21],333.2 (62.3) ng/mL
same,Mean Cmax (CV%),[1]; [22],3389.4 (52.9) ng/mL
same,Mean Cmin (CV%),[1]; [22],615.9 (75.2) ng/mL
same,Mean AUC24h (CV%),"[1]; cohort 1d (≥6 to ≤24 mo), 9 mg/kg QD oral, n=4, Day 7, listed as JNJ-8678, 9 mg/kg",35 840 ng × h/mL
same,SAE bronchiolitis,"[2]; 1/12, cohort 1b, mid-dose, 6 mg/kg QD",8%
same,Any AE,"[2]; All cohorts, n=37",28 (76) no. (%)
same,Any AE possibly related to placebo/JNJ-53718678,"[2]; All cohorts, n=37",11 (30) no. (%)
same,Any AE probably related to placebo/JNJ-53718678,"[2]; All cohorts, n=37",1 (3) no. (%)
same,Any worst grade 1 or 2 AE,"[2]; All cohorts, n=37",28 (76) no. (%)
same,Any worst grade 3 or 4 AE,"[2]; All cohorts, n=37",1 (3) no. (%)
same,Soft feces (AE),"[2]; All cohorts, n=37",7 (19) no. (%)
same,URTI (AE),"[2]; All cohorts, n=37",8 (22) no. (%)
same,Vomiting (AE),"[2]; All cohorts, n=37",8 (22) no. (%)
same,Serious AE,"[2]; All cohorts, n=37, serious due to rehospitalization, not related to study drug",2 (5) no. (%)
same,Any AE,"[2]; High (cohorts 1d,2c,3c), n=9",7 (78) no. (%)
same,Any AE possibly related to placebo/JNJ-53718678,"[2]; High (cohorts 1d,2c,3c), n=9",2 (22) no. (%)
same,Any AE probably related to placebo/JNJ-53718678,"[2]; High (cohorts 1d,2c,3c), n=9",0 no. (%)
same,Any worst grade 1 or 2 AE,"[2]; High (cohorts 1d,2c,3c), n=9",7 (78) no. (%)
same,Any worst grade 3 or 4 AE,"[2]; High (cohorts 1d,2c,3c), n=9",0 no. (%)
same,Serious AE,"[2]; High (cohorts 1d,2c,3c), n=9",0 no. (%)
same,Soft feces (AE),"[2]; High (cohorts 1d,2c,3c), n=9",0 no. (%)
same,URTI (AE),"[2]; High (cohorts 1d,2c,3c), n=9",3 (33) no. (%)
same,Vomiting (AE),"[2]; High (cohorts 1d,2c,3c), n=9",4 (44) no. (%)
same,Any AE,"[2]; Low (cohorts 1a,2a,3a), n=12",9 (75) no. (%)
same,Any AE possibly related to placebo/JNJ-53718678,"[2]; Low (cohorts 1a,2a,3a), n=12",3 (25) no. (%)
same,Any AE probably related to placebo/JNJ-53718678,"[2]; Low (cohorts 1a,2a,3a), n=12",0 no. (%)
same,Any worst grade 1 or 2 AE,"[2]; Low (cohorts 1a,2a,3a), n=12",9 (75) no. (%)
same,Any worst grade 3 or 4 AE,"[2]; Low (cohorts 1a,2a,3a), n=12",0 no. (%)
same,Soft feces (AE),"[2]; Low (cohorts 1a,2a,3a), n=12",2 (17) no. (%)
same,URTI (AE),"[2]; Low (cohorts 1a,2a,3a), n=12",1 (8) no. (%)
same,Vomiting (AE),"[2]; Low (cohorts 1a,2a,3a), n=12",0 no. (%)
same,Any AE,"[2]; Mid (cohorts 1b,2b,3b), n=12",10 (83) no. (%)
same,Any AE possibly related to placebo/JNJ-53718678,"[2]; Mid (cohorts 1b,2b,3b), n=12",4 (33) no. (%)
same,Any AE probably related to placebo/JNJ-53718678,"[2]; Mid (cohorts 1b,2b,3b), n=12",1 (8) no. (%)
same,Any worst grade 1 or 2 AE,"[2]; Mid (cohorts 1b,2b,3b), n=12",10 (83) no. (%)
same,Any worst grade 3 or 4 AE,"[2]; Mid (cohorts 1b,2b,3b), n=12",1 (8) no. (%)
same,Soft feces (AE),"[2]; Mid (cohorts 1b,2b,3b), n=12",3 (25) no. (%)
same,URTI (AE),"[2]; Mid (cohorts 1b,2b,3b), n=12",4 (33) no. (%)
same,Vomiting (AE),"[2]; Mid (cohorts 1b,2b,3b), n=12",3 (25) no. (%)
same,Any AE,"[2]; Mid-high (cohort 1c), n=4",2 (50) no. (%)
same,Any AE possibly related to placebo/JNJ-53718678,"[2]; Mid-high (cohort 1c), n=4",2 (50) no. (%)
same,Any AE probably related to placebo/JNJ-53718678,"[2]; Mid-high (cohort 1c), n=4",0 no. (%)
same,Any worst grade 1 or 2 AE,"[2]; Mid-high (cohort 1c), n=4",2 (50) no. (%)
same,Any worst grade 3 or 4 AE,"[2]; Mid-high (cohort 1c), n=4",0 no. (%)
same,Serious AE,"[2]; Mid-high (cohort 1c), n=4",0 no. (%)
same,Soft feces (AE),"[2]; Mid-high (cohort 1c), n=4",2 (50) no. (%)
same,URTI (AE),"[2]; Mid-high (cohort 1c), n=4",0 no. (%)
same,Vomiting (AE),"[2]; Mid-high (cohort 1c), n=4",1 (25) no. (%)
same,Patients with AEs considered at least possibly related to JNJ-8678,"[2]; all JNJ-8678, 11/37",30%
same,"Grade 3 AEs (bronchiolitis, reported as serious AE), number","[2]; all JNJ-8678, n=37",1
same,Tolerability in RSV-infected infants,"[2]; oral, once daily for 7 days",well tolerated
same,"Deaths, grade 4 AEs, AEs leading to discontinuation",[2]; whole study,"No deaths, grade 4 AEs, or AEs leading to study discontinuation or permanent discontinuation of study drug were reported"
same,Dose-response relationship for antiviral effects,RSV; across JNJ-8678 dose levels,no clear dose-response relationship was observed
same,Reduction in viral load compared with placebo,RSV; all doses combined,greater reduction in viral load with JNJ-8678 than placebo
same,Median RSV viral load change from baseline,"RSV; by day 3, all JNJ-8678 doses combined",−1.98 log10 copies/mL
same,Median time to clinical stability following the start of study treatment,RSV infection; placebo 56.7 hours,47.4 h
same,Median length of hospital stay,RSV infection; placebo 77.5 hours,77.7 h
same,Time after which all patients were clinically stable,RSV infection; placebo 121.1 hours,123.5 h
same,Maximum length of hospital stay observed,RSV infection; placebo 144.5 hours,150.4 h

# Reference: PMC7744997 (Clinical Infectious Diseases: An Official Publication of …, 2020)
